TAG inh: inhibitors of triacylglycerol accumulation, primary screen, cell-based, uHTS, fluorescence, H9c2; H9c2 cells, Nile Red lipid (TAG) fluorescence; cells loaded with 200 µM oleic acid; inhibition, % at 12.5 µM; 230,000 compounds, 0.66% hits;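 active = pattern-corrected inhibition of lipid staining of at least 50% with the nuclear-stain viability signal not falling by more than 50%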
Arrestin-AP2 inh: inhibitors of beta-arrestin/AP2 binding, primary screen, biochemical, GPCR trafficking, flow cytometry; FITC-arrestin peptide / GST-AP2 beads; AP2 beta2 appendage carries R879A mutation; inhibition, % at 10 µM; 340,000 compounds, 0.31% hits;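 active = inhibition above a set limit, near 3 SD of compounds lacking own fluorescence, cut at about 54% in these data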
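System: GST-AP2 R879A bound to glutathione beads, E. coli-expressed. Also added: 50 nM FITC-arrestin peptide. Schedule: compound with beads 12 min RT, then probe 1 h RT. Signal: bead flow cytometry, FITC channel. Read-out basis: percent response.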
Hep lipid drop: inhibitors of hepatocyte lipid droplet formation, primary screen, imaging, high-throughput imaging, BODIPY stain. AML12 mouse hepatocytes, oleate lipid droplets. inhibition, % at 6.5 µM. 240,000 compounds, 0.4% hits;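 active = lipid droplet intensity inhibited by at least 50%, with more than 500 cells counted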
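Test system: AML12 mouse liver cells; schedule: overnight exposure; technique: high-content imaging of BODIPY-stained droplets and DAPI nuclei; read-out: % inhibition of corrected integrated BODIPY droplet signal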
Beta2AR agonist: beta2AR agonists driving receptor internalization, primary screen, cell-based, FAP fluorogen, flow cytometry. 340,000 compounds, 0.43% hits. Am2.2-beta2AR cells. response, % (test concentration not listed). Beta-2 adrenergic receptor (Homo sapiens), P07550. AID 504454, 2011;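 active = response above a set limit, near 3 SD of response in nonfluorescent compounds, cut at about 42% in these data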
Target sequence (P07550 whole entry, looked up): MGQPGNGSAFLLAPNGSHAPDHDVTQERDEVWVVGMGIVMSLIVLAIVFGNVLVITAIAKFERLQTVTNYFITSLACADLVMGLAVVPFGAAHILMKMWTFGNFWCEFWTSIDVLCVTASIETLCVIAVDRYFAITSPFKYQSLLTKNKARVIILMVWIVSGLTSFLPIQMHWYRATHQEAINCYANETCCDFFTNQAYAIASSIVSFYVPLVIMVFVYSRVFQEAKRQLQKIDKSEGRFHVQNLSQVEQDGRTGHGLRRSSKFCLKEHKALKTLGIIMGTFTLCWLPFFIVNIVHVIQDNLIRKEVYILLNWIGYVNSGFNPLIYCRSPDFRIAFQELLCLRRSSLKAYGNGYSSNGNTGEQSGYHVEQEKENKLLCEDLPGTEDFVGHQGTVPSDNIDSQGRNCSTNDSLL
NTR1 ag: agonists of human NTR1, primary screen, imaging, U2OS cells, beta-arrestin-GFP, high content. Neurotensin receptor type 1 (Homo sapiens), P30989. NTR1-U2OS beta-arrestin-GFP spot imaging, agonist mode. activation, % at 20 µM. 330,000 compounds, 0.17% hits. AID 493036, 2011;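 active = activation at or above 40% of the spot to cytoplasm intensity ratio, with at least 20 cells analyzed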
GRK2 aptamer HTS: compounds blocking aptamer binding on GRK2 – biochemical, human GRK2, bead flow cytometry, HTS, primary screen; FAM-aptamer displacement from GRK2; AID 488847, 2010; inhibition of aptamer binding, % at 10 µM; 330,000 compounds, 0.59% hits; Beta-adrenergic receptor kinase 1 (Homo sapiens), P25098;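 active = inhibition of aptamer binding above 40%, roughly 3 SD of noise, on plates passing a quality check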;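 note: median bead fluorescence of bound FAM aptamer so fluorescent compounds give negative values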
GRK2 CP1: GRK2 aptamer-displacing inhibitors, retest, confirmation, biochemical, cherry pick 1, bead flow cytometry; 2,000 compounds, 4% hits; AID 504451, 2011; shares compounds with GRK2 aptamer HTS; aptamer displacement, % at 10 µM; bead-bound GRK2, FAM-aptamer displacement;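 active = aptamer displacement above 40%, near three times the noise of non-fluorescent compounds, on plates passing quality checks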;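 note: negative values mostly reflect intrinsic compound fluorescence rather than true enhancement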
FAM quench CP1: counter-screen for GRK2 aptamer inhibitors: fluorescent aptamer quenchers; shares compounds with GRK2 aptamer HTS; Carboxyfluorescein RNA aptamer on beads, flow cytometry quenching; stronger effect = lower value; fluorescence response (% of DMSO), % at 10 µM; 2,000 tested, under 10 active; AID 504580;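 active = compounds that quench the bead-bound fluorescent RNA probe, cutting fluorescence to under half of the solvent control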;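 note: counterscreen run without GRK2 so only probe quenching by compound is measured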
Large screens that a line does not name were inactive (follow-up assays come after a bar, where shown). Hits are enriched below; roughly 2% of the tested compounds scored in any of these assays.

COc1ccc(N2Cc3cccc(C(=O)O)c3C2=O)cc1	GRK2 aptamer HTS 61 (no result: Hep lipid drop) | GRK2 CP1 inactive | FAM quench CP1 inactive
COCOc1ccc(C=O)c(OCOC)c1	GRK2 aptamer HTS 98.0 (no result: TAG inh, Hep lipid drop) | GRK2 CP1 inactive | FAM quench CP1 inactive
Clc1ccccn1	none (no result: TAG inh, Hep lipid drop)
CN(C)CCCNC1=CC(=O)CC(c2ccccc2)C1 (configuration not stated)	GRK2 aptamer HTS 80 | GRK2 CP1 inactive | FAM quench CP1 inactive
COc1cccc(C(=O)OCC(=O)c2c[nH]c3ccccc23)c1OC	GRK2 aptamer HTS 43.0 (no result: Hep lipid drop) | GRK2 CP1 inactive | FAM quench CP1 inactive
Cc1ccc(-c2noc(C3CCCN(C(=O)c4cccc(F)c4)C3)n2)cc1 (configuration not stated)	GRK2 aptamer HTS 100.0 | GRK2 CP1 inactive | FAM quench CP1 inactive
COc1cc2c(cc1OC)C(COc1ccccc1OC)N(C(=O)C(C)C)CC2 (configuration not stated)	none
COc1cccc(-c2cc(C(=O)N3CCN(S(=O)(=O)c4ccc(Br)cc4)CC3)[nH]n2)c1	none (no result: TAG inh)
O=C1[C@@H]2Cc3c([nH]c4ccccc34)C(c3ccccc3)N2C(=O)CN1C1CCN(Cc2ccccc2)CC1 (some centres not stated)	none (no result: TAG inh) | GRK2 CP1 inactive | FAM quench CP1 inactive
O=C1Nc2cc(C(=O)NCCCN3CCCC3)ccc2S/C1=C\c1ccccc1	none (no result: TAG inh)
CC(=O)NCCC(=O)Nc1cc(S(=O)(=O)N2CCCCC2)ccc1Oc1ccccc1	none
CC1CCc2c(sc(NC(=O)c3ccc(-c4ccccc4[N+](=O)[O-])o3)c2C#N)C1 (configuration not stated)	GRK2 aptamer HTS 73 (no result: TAG inh, Hep lipid drop) | GRK2 CP1 inactive | FAM quench CP1 inactive
Cc1cc(=O)oc2cc(OC(C(=O)O)c3ccccc3)ccc12 (configuration not stated)	GRK2 aptamer HTS 84.0 (no result: TAG inh) | GRK2 CP1 inactive | FAM quench CP1 inactive
O=C/C(=C\Nc1ccc(S(=O)(=O)CCO)cc1)c1nc2cc(Cl)ccc2o1	none
COc1ccc(CN(C)C(C)C(=O)Nc2ccc(S(=O)(=O)N3CCOCC3)cc2)c(OC)c1 (configuration not stated)	none
CSC1=NC(=O)/C(=C/c2ccc(SC)cc2)S1	GRK2 aptamer HTS 58.0 (no result: Hep lipid drop) | GRK2 CP1 inactive | FAM quench CP1 inactive
Nc1nc(-c2ccccc2)nn1S(=O)(=O)c1ccccc1	none
COc1ccc(-c2nc(C(N)=O)c3[nH]c(=O)n(-c4cccc(Cl)c4)c3n2)cc1OC	none (no result: NTR1 ag, GRK2 aptamer HTS)
c1coc(-c2nnc(-c3ccco3)nn2)c1	GRK2 aptamer HTS 88.0 (no result: TAG inh) | GRK2 CP1 inactive | FAM quench CP1 inactive
CCOc1ccc(N=C2NC(=O)SC2CC(=O)OC)cc1 (configuration not stated)	none
COc1ccc(S(=O)(=O)NC2CC2)cc1Cl	none
CC1(c2ccc3ccccc3c2)NC(=O)N(CC(=O)N2CCN(c3ccccc3O)CC2)C1=O (configuration not stated)	none | GRK2 CP1 inactive | FAM quench CP1 inactive
CSc1ccc(C2CC(=O)Nc3c2c(=O)n(C)c(=O)n3C)cc1 (configuration not stated)	GRK2 aptamer HTS 85 | GRK2 CP1 inactive | FAM quench CP1 inactive
COC(=O)NCc1ccc(S(=O)(=O)N2CCOCC2)cc1	GRK2 aptamer HTS 72 (no result: TAG inh) | GRK2 CP1 inactive | FAM quench CP1 inactive
CN(Cc1nc2ccccc2[nH]1)C(=O)C1CCC(=O)N(CCc2cccc(F)c2)C1 (configuration not stated)	none | GRK2 CP1 inactive | FAM quench CP1 inactive
